In ChEMBL document CHEMBL4270558, “Exploration of carboxy pyrazole derivatives: Synthesis, alkaline phosphatase, nucleotide pyrophosphatase/phosphodiesterase and nucleoside triphosphate diphosphohydrolase inhibition studies with potential anticancer profile” (Eur J Med Chem, 2018):

Key:
[1] = biological target: T1, Ectonucleoside triphosphate diphosphohydrolase 2 (Rattus norvegicus) (UniProt O35795); assay: Inhibition of rat NTPDase2 expressed in CHO cells using ATP as substrate preincubated for 10 mins followed by substrate addition measured after 10 mins by malachite green reagent-based assay; assay type: cell-based; design: concentration or dose not given beside the values
T1 sequence (whole entry): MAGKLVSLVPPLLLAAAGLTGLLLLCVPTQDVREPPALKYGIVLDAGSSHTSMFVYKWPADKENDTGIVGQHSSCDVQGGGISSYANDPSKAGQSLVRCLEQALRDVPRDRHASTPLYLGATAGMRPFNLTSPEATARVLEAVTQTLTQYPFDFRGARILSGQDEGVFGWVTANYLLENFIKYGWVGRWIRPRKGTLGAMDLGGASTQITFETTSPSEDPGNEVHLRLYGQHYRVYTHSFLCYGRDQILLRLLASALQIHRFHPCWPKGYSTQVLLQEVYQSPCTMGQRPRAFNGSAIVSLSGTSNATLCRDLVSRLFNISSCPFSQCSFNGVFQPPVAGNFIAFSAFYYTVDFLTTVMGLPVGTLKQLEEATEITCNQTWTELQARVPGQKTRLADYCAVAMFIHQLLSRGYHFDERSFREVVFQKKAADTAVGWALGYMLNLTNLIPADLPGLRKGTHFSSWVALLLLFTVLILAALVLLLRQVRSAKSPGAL
Procedure, shortened: (§1)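 Rat NTPDase1, 2 or 3 from electroporated CHO cells. Final enzyme amounts: NTPDase1 0.99 μg, NTPDase2 1.21 μg, NTPDase3 1.04 μg, NTPDase8 1.85 μg. Buffer 50 mM Tris-HCl with 5 mM CaCl2, pH 7.4. Enzyme and compound held 10 min at 37 °C, then ATP (0.5 mM) added for 10 min at 37 °C. Malachite green added and absorbance read at 630 nm.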

[2] = biological target: T2, Nucleoside triphosphate diphosphohydrolase 3 (Rattus norvegicus) (UniProt A6I415); assay: Inhibition of rat NTPDase3 expressed in CHO cells using ATP as substrate preincubated for 10 mins followed by substrate addition measured after 10 mins by malachite green reagent-based assay; assay type: cell-based; design: concentration or dose not given beside the values; procedure, shortened: as §1
T2 sequence (whole entry): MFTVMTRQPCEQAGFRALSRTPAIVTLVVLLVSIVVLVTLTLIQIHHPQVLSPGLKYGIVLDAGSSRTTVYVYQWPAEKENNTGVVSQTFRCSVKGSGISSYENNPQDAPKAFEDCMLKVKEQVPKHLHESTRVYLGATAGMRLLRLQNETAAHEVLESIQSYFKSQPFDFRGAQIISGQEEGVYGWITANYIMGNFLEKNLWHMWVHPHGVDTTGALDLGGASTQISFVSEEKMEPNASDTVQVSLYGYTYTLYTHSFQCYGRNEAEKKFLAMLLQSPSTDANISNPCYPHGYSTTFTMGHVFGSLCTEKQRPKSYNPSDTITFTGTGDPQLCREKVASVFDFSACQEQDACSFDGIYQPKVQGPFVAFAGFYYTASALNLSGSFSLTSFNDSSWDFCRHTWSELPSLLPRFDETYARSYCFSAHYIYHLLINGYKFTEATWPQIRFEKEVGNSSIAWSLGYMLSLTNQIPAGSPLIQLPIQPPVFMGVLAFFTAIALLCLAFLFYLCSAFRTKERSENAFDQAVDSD

[3] = biological target: T3, Ectonucleoside triphosphate diphosphohydrolase 8 (Rattus norvegicus) (UniProt Q5DRK1); assay: Inhibition of rat NTPDase8 using ATP as substrate preincubated for 10 mins followed by substrate addition measured after 10 mins by malachite green reagent-based assay; design: concentration or dose not given beside the values; procedure, shortened: as §1
T3 sequence (whole entry): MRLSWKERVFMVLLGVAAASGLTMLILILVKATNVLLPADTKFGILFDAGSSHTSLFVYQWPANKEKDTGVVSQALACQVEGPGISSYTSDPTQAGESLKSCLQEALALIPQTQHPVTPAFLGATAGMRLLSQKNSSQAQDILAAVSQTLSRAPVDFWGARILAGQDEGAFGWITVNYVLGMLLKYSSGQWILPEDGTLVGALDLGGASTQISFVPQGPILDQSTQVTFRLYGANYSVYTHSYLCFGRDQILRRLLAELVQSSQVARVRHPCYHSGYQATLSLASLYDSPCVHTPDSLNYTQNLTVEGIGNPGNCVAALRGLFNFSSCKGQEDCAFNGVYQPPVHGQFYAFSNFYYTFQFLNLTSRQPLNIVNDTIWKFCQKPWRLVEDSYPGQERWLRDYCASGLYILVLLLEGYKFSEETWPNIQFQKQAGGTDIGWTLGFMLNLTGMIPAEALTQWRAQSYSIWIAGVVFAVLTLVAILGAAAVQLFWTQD

MCF7 = assay: Cytotoxicity against human MCF7 cells assessed as cell growth inhibition at 100 uM by MTT assay; assay type: functional; details: read-out: GI
Procedure, shortened: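 Single-dose screen at 100 μM; percent growth reduction determined by MTT-based cell viability assay. Cancer lines MCF-7 (breast), HeLa (cervix) and K-562 (bone marrow lymphoblast) run alongside normal baby hamster kidney BHK-21 cells.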

Structure (SMILES): Cc1ccc(C(=O)n2nc(C)c(Cl)c2C)cc1
- inhibition [1]: 31.6%
- inhibition [2]: 47.6%
- inhibition [3]: 33.3%
- inhibition of growth at 100 µM (MCF7): 71.2%

Structure (SMILES): Cc1cc(C)n(C(=O)c2ccc(N)cc2)n1
- inhibition [1]: 37.9%
- inhibition [2]: 40.6%
- inhibition [3]: 41.3%
- inhibition of growth at 100 µM (MCF7): 65.2%

Structure (SMILES): Cc1cccc(C(=O)n2nc(C)c(Cl)c2C)c1
- inhibition [1]: 43.5%
- inhibition [2]: 46.4%
- inhibition [3]: 46.6%
- inhibition of growth at 100 µM (MCF7): 65.9%

Structure (SMILES): Cc1cc(C)n(C(=O)c2ccncc2)n1
- inhibition [1]: 35.5%
- inhibition [2]: 46.8%
- inhibition [3]: 23.9%
- inhibition of growth at 100 µM (MCF7): 68.2%

Structure (SMILES): Cc1ccc(Oc2c(C)nn(C(=O)c3ccc(N)cc3)c2C)cc1
- inhibition [1]: 38.9%
- inhibition [2]: 47%
- inhibition [3]: 35.5%
- inhibition of growth at 100 µM (MCF7): 71.3%

Structure (SMILES): Cc1cc(C)n(C(=O)c2ccccc2C)n1
- inhibition [1]: 43.2%
- inhibition [2]: 38.5%
- inhibition [3]: 44.9%
- inhibition of growth at 100 µM (MCF7): 68.5%

Structure (SMILES): Cc1nn(C(=O)[C@H](C)c2ccc(CC(C)C)cc2)c(C)c1Cl
- inhibition [1]: 43.4%
- inhibition [2]: 48.3%
- inhibition [3]: 43%
- inhibition of growth at 100 µM (MCF7): 60.8%

Structure (SMILES): Cc1cc(C)n(C(=O)c2ccc(Cl)cc2)n1
- inhibition [1]: 40.8%
- inhibition [2]: 40.9%
- inhibition [3]: 25.7%
- inhibition of growth at 100 µM (MCF7): 72.2%

Structure (SMILES): Cc1cc(C)n(C(=O)c2ccc3ccccc3c2)n1
- inhibition [1]: 37.2%
- inhibition [2]: 43.6%
- inhibition [3]: 41.3%
- inhibition of growth at 100 µM (MCF7): 58.2%

Structure (SMILES): Cc1ccccc1C(=O)n1nc(C)c(Cl)c1C
- inhibition [1]: 42.5%
- inhibition [2]: 37.8%
- inhibition [3]: 44.7%
- inhibition of growth at 100 µM (MCF7): 52.6%

Structure (SMILES): Cc1nn(C(=O)c2ccc(N)cc2)c(C)c1Cl
- inhibition [1]: 33.8%
- inhibition [2]: 47.3%
- inhibition [3]: 32.9%
- inhibition of growth at 100 µM (MCF7): 70.3%

Structure (SMILES): Cc1cc(=O)n(C(=O)c2ccc(N)cc2)[nH]1
- inhibition [1]: 43.6%
- inhibition [2]: 38.7%
- inhibition [3]: 46.9%
- inhibition of growth at 100 µM (MCF7): 48.2%

Structure (SMILES): Cc1nn(C(=O)c2ccc(Cl)cc2)c(C)c1Cl
- inhibition [1]: 30.6%
- inhibition [2]: 37.8%
- inhibition [3]: 29.9%
- inhibition of growth at 100 µM (MCF7): 78.7%

Structure (SMILES): Cc1cccc(C(=O)n2nc(C)cc2C)c1
- inhibition [1]: 39.8%
- inhibition [2]: 36.3%
- inhibition [3]: 33.8%
- inhibition of growth at 100 µM (MCF7): 67.8%

Structure (SMILES): Cc1nn(C(=O)/C=C/c2ccccc2)c(C)c1Cl
- inhibition [1]: 34.5%
- inhibition [2]: 42.9%
- inhibition [3]: 32.6%
- inhibition of growth at 100 µM (MCF7): 50.1%

Structure (SMILES): Cc1n[nH]c(C)c1Oc1ccc2ccccc2c1
- inhibition [1]: 35.5%
- inhibition [2]: 40.2%
- inhibition [3]: 34.5%
- inhibition of growth at 100 µM (MCF7): 68.1%

Structure (SMILES): Cc1ccc(C(=O)n2[nH]c(C)cc2=O)cc1
- inhibition [1]: 45.1%
- inhibition [2]: 43.6%
- inhibition [3]: 49.3%
- inhibition of growth at 100 µM (MCF7): 28.1%

Structure (SMILES): Cc1nn(C(=O)c2ccncc2)c(C)c1Cl
- inhibition [1]: 39.3%
- inhibition [2]: 42.9%
- inhibition [3]: 41.5%
- inhibition of growth at 100 µM (MCF7): 63.4%

Structure (SMILES): Cc1ccc(Oc2c(C)nn(C(=O)c3ccc(Cl)cc3)c2C)cc1
- inhibition [1]: 43.9%
- inhibition [2]: 49.1%
- inhibition [3]: 49.3%
- inhibition of growth at 100 µM (MCF7): 54.7%

Structure (SMILES): Cc1nn(C(=O)c2ccc3ccccc3c2)c(C)c1Cl
- inhibition [1]: 40.5%
- inhibition [2]: 49.3%
- inhibition [3]: 44.9%
- inhibition of growth at 100 µM (MCF7): 74.7%
